The values below come from ChEMBL document CHEMBL1125578, “Synthesis of a series of nitrothiophenes with basic or electrophilic substituents and evaluation as radiosensitizers and as bioreductively activated cytotoxins” (J Med Chem, 1991).

Some results are limits rather than exact numbers.

One data set relates to Mus musculus. The data set is described as follows: The maximum tolerated dose described as the highest single intraperitoneal dose which did not produce severe or persistent clinical signs or death of the adult non-tumor bearing mice within 24 hours. It is filed as functional. The essentials: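 Adult non-tumor-bearing mice received escalating single ip doses of compound, dissolved fresh in 0.1 M phosphate-buffered saline, pH 7.4, at 0.02 mL/g body weight.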

Data set [1] concerns V79 cells (Cricetulus griseus). The data set is described as follows: In vitro concentration of gamma-radiation to give an enhancement ratio of 1.6 when compared to control V79.
A short description of data set [2]: The ratio of C50(AIR) to that of C50(N2). It is filed as functional. The essentials:
(§1)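 V79 cells were tested in an MTT assay, with incubations run under air or under nitrogen. Optical density was taken as proportional to the number of viable cells at the end of incubation. C50 is the concentration lowering optical density by 50% versus controls. The ratio is C50(AIR)/C50(N2).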

The test system of data set [3] is V79. The experiment in a line: Reduction of optical density by 50% compared to controls when assay was performed under air in […] V79 Cells. It counts as functional, Cricetulus griseus. The essentials: as §1
Data set [4] relates to V79. The data set is described as follows: Reduction of optical density by 50% compared to controls when assay was performed under nitrogen in Hypoxic V79 Cells. It counts as functional, Cricetulus griseus. The method, boiled down: as §1
Data set [5] can be described thus: In vivo radiosensitization of KHT tumors in mice by administration at a dose of 0.34 mmol/kg intraperitoneally. The optimum time interval between injection and irradiation of tumor was 30 minutes. It is filed as ADME, organism-based. The following applies: mouse, ip, 0.5 h.
In data set [6] the test system is V79. The experiment in a line: Compound was evaluated for its concentration to reduce the optical density by 50% compared to controls when assay was performed under air in […] V79 Cells. It is filed as functional, Cricetulus griseus. The method, boiled down: as §1
Data set [7] can be described thus: In vivo radiosensitization of KHT tumors in mice by administration at a dose of 0.17 mmol/kg intraperitoneally. The optimum time interval between injection and irradiation of tumor was 60 minutes. Particulars: mouse, ip, 1 h. It counts as ADME, organism-based.
Data set [8] is described as follows: In vivo radiosensitization of KHT tumors in mice by administration at a dose of 0.38 mmol/kg intraperitoneally. The optimum time interval between injection and irradiation of tumor was 60 minutes. It counts as ADME, organism-based. The following applies: mouse, ip, 1 h.

`Br.O=[N+]([O-])c1nccn1CC(O)CNCCBr` (stereo unspecified) came in with an MTD with Mus musculus of 1 mM/kg. Further, the Activity in data set [1] was found to be 0.1 mM. Further, the Ratio in [2] is 26. Moreover, the C50 is listed as 2.3 mM in the data set with V79 [3] and 0.09 mM in the data set on V79 [4].

In the data set on Mus musculus, `Cc1sc(C(=O)NCCN(C)C)cc1[N+](=O)[O-].Cl` returned an MTD of 0.34 mM/kg. For the same compound, the Activity in [1] amounted to 0.1 mM. Also, the Surviving fraction in data set [5] is 0.005.

Regarding `Cc1sc(C(=O)NCC2CO2)cc1[N+](=O)[O-]` (stereo unspecified), in [1], the Activity was 0.2 mM. Also, the Ratio in data set [2] worked out at 0.9. Also, the C50 with V79 [3] was 0.35 mM; with V79 [4], 0.4 mM.

In turn, `COC(=O)[C@H](CCCCN)NC(=O)c1cc([N+](=O)[O-])c(C)s1.Cl` registered an MTD with Mus musculus of 0.34 mM/kg. In addition, the Activity in [1] is recorded as 0.05 mM. In addition, the Ratio in data set [2] was 1. Also, the C50 with V79 [3] and with V79 [4] was 0.35 mM throughout.

Turning to `C=CCNC(=O)c1ccc([N+](=O)[O-])s1`, the Activity in data set [1] was determined as 0.08 mM. The values for the C50 in the data set with V79 [6] and in the data set on V79 [4] were 0.3 mM and 0.11 mM, respectively. Also, the Ratio in data set [2] was determined as 2.5.

For the compound `O=C(NCC1CO1)c1ccc([N+](=O)[O-])s1` (stereo unspecified), the Activity in data set [1] is recorded as 0.05 mM. For the same compound, the Ratio in [2] amounted to 1. Further, the C50 in the data set on V79 [3] and in the data set on V79 [4] was 0.15 mM each time.

In the data set on Mus musculus, `COCC(O)Cn1ccnc1[N+](=O)[O-]` (stereo unspecified) [MISONIDAZOLE] had an MTD of 4 mM/kg. The Activity in data set [1] amounted to 0.6 mM. Further, the C50 with V79 [3] worked out at 45 mM; with V79 [4], 4 mM.

`O=C(/C=C/c1ccc([N+](=O)[O-])s1)NCC1CO1` (stereo unspecified): in [1], the Activity was 0.05 mM. Besides, the Ratio in data set [2] stood at 1. Further, the C50 with V79 [3] and in the data set with V79 [4] was 0.08 mM throughout.

Take `Cc1sc(C(=O)NCCCN2CCCC2)cc1[N+](=O)[O-].Cl`: the MTD in the data set on Mus musculus is 0.24 mM/kg. Further, the Activity in data set [1] came to 0.03 mM.

In the case of `Cl.O=C(NCCN1CCCCC1)c1ccc([N+](=O)[O-])o1`, the MTD in the data set on Mus musculus was determined as 0.17 mM/kg. Further, the Activity in data set [1] worked out at 0.01 mM. For the same compound, the Surviving fraction in data set [7] is 0.0022. For the same compound, the Ratio in data set [2] is 3. Also, the C50 in the data set with V79 [3] turned out to be 0.05 mM; with V79 [4], 0.016 mM.

Consider `Cc1cc(CC2CO2)sc1[N+](=O)[O-]` (stereo unspecified), for which the Activity in data set [1] was found to be 0.06 mM. Besides, in [2], the Ratio came to 1.3. The C50 is reported as 0.065 mM with V79 [3] and 0.045 mM in the data set on V79 [4].

Turning to `Cc1sc(C(=O)NCCN2CCCCC2)cc1[N+](=O)[O-].Cl`, in the data set with Mus musculus, the MTD is under 0.34 mM/kg. Further, in data set [1], the Activity was determined as 0.07 mM. Besides, in data set [2], the Ratio stood at 2.3. Also, the C50 in the data set with V79 [3] is recorded as 1.8 mM; in the data set with V79 [4] it was 0.8 mM.

For the compound `Cc1sc(C(=O)NCCN2CCOCC2)cc1[N+](=O)[O-].Cl`, in the data set on Mus musculus, the MTD amounted to 0.34 mM/kg. Also, the Activity in data set [1] came out at 1 mM. In addition, in [2], the Ratio came out at 1. The C50 in the data set with V79 [3] and with V79 [4] was 2.5 mM in each case.

`O=[N+]([O-])c1nccn1CC(O)CN1CC1` (stereo unspecified) displayed an MTD with Mus musculus of 0.38 mM/kg. Further, in data set [1], the Activity is listed as 0.1 mM. For the same compound, the Ratio in [2] stood at 67. Moreover, the C50 with V79 [3] was determined as 0.3 mM; in the data set on V79 [4] it was 0.0045 mM. The Surviving fraction in data set [8] is 0.00083.
